Results: publication PMC9817006 (Journal of psychopharmacology (Oxford, England), 2022)
Where two headings read alike, the source gives them in different places.

Assays:
ICR mice = assay: Tail-flick test; type: in vivo
Summary of the method: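 ICR mice (6/group) injected s.c. with test compound (0.001, 0.01, 0.1, 0.5 mg/kg) or saline; tail-flick latency tested at 5, 10, 15, 30, 60 and 120 min. Pre-treatment control latency 2–4 sec; 10 sec cutoff. %MPE = (test−control)/(10−control)×100.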

C57BL/6J mice [1] = assay: Tail-flick test; type: in vivo; conditions: 0.5 mg/kg s.c., 5-120 min
Summary of the method: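 Tail-flick test. A control latency (2–4 sec) was measured for each mouse before dosing, with a 10 sec maximum. Mice (n=6/group) received saline or test compound 0.5 mg/kg s.c. and were tested at 5, 10, 15, 30, 60 and 120 min. %MPE = ((test−control)/(10−control)) × 100.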

C57BL/6J mice [2] = assay: Hot-plate test; type: in vivo; conditions: 0.5 mg/kg s.c., 5-120 min
Summary of the method: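 Hot plate held at 55.0 °C, with mice confined in a 10 cm glass cylinder. Two control latencies were taken at least 10 min apart. Latency was scored at a jump or at licking of the front or hind paws. Mice (n=6/group) received saline or test compound 0.5 mg/kg s.c. and were tested at 5, 10, 15, 30, 60 and 120 min. %MPE = ((test−control)/(40−control)) × 100.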

[3] = system: C57BL/6J mice; β2 and α6 WT and KO mice; assay: Formalin test; type: in vivo
[4] = system: C57BL/6J mice; β2 WT and KO mice; assay: Body temperature; type: in vivo; conditions: 0.5 mg/kg s.c.
Summary of the method: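 Mixed-sex β2 WT and KO mice on a C57BL/6J background, 8/group, given saline or test compound 0.5 mg/kg s.c. Rectal temperature read by thermistor probe inserted 24 mm, just before and at set times after injection. Change from pre-treatment reading computed per mouse; room temperature 21–24°C.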

[5] = system: C57BL/6J mice; β2 and α6 WT and KO mice; assay: Conditioned place preference; type: in vivo
Summary of the method: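 Three-chamber place conditioning in β2 and α6 WT and KO mice (C57BL/6J background, 8–10/group). Day 1: 5 min confinement to the middle chamber, then 15 min free access. Test compound (0.05 mg/kg s.c.) or vehicle given over three conditioning days, sessions 4 h apart, paired chamber randomized. Day 5: drug-free 15 min test. Score = drug-paired-side time on test day minus baseline.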

[6] = molecular target: high sensitivity α4(2)β2(3) nAChR (Homo sapiens, UniProt P17787+P43681); assay: Two-electrode voltage clamp in Xenopus oocytes, HS α4β2; type: cell-based
Sequence of high sensitivity α4(2)β2(3) nAChR (P17787 26-502): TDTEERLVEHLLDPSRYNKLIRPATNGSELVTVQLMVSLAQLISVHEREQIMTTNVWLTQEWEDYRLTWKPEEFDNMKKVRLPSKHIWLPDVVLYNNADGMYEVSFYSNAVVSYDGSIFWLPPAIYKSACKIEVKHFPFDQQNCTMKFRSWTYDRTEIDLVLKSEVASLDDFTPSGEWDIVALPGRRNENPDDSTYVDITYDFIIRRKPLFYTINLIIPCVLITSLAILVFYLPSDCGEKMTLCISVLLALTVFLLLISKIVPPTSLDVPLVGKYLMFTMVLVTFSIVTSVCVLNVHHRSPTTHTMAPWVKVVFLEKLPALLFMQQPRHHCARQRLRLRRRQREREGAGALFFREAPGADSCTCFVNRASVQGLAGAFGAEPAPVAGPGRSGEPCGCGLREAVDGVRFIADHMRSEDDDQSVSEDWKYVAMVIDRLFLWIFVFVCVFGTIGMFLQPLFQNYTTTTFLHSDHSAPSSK
Sequence of high sensitivity α4(2)β2(3) nAChR (P43681 29-627 limits assumed): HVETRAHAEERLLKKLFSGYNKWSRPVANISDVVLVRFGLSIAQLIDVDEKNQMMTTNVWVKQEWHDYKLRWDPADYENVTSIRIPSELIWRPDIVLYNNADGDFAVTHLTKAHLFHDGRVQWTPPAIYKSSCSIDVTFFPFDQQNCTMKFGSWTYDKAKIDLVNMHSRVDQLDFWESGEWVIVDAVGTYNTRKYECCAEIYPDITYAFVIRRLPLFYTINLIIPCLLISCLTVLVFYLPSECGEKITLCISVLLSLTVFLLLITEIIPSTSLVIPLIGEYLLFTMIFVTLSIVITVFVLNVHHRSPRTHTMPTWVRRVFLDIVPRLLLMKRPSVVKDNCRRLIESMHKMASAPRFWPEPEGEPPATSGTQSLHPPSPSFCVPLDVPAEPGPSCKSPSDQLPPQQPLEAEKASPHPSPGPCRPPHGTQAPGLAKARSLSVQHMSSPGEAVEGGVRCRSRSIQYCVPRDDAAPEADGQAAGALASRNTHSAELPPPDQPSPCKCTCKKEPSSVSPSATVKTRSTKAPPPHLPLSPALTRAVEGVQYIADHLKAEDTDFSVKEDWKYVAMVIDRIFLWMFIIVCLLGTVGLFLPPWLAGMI
Sequence of high sensitivity α4(2)β2(3) nAChR (P17787 26-502): as the sequence (P17787 26-502) above
Summary of the method: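 Human HS α4β2 nAChR from in vitro–transcribed cRNA in Xenopus oocytes. Two-electrode clamp at −60 mV, 24°C, in Ringer's (pH 7.2, 1 μM atropine) perfused at 2 ml/min. Test compound over a concentration range as 12 s applications with 181 s washout. Peak current and net charge taken relative to same-cell 10 μM ACh controls, then scaled to ACh maximum from separate experiments; ≥4 oocytes.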

[7] = molecular target: low sensitivity α4(3)β2(2) nAChR (Homo sapiens, UniProt P17787+P43681); assay: Two-electrode voltage clamp in Xenopus oocytes, LS α4β2; type: cell-based
Sequence of low sensitivity α4(3)β2(2) nAChR (P17787 26-502): as above
Sequence of low sensitivity α4(3)β2(2) nAChR (P43681 29-627 limits assumed): as the sequence (P43681 29-627 limits assumed) above
Sequence of low sensitivity α4(3)β2(2) nAChR (P43681 29-627 limits assumed): as above
Summary of the method: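 LS α4β2 nAChR (human, cRNA in Xenopus oocytes) clamped at −60 mV, 24°C, with Ringer's (pH 7.2, 1 μM atropine) at 2 ml/min. Varying test compound concentrations applied for 12 s, then 181 s washout. Peak currents and net charge normalized to same-cell 100 μM ACh controls, then adjusted to ACh maximum determined separately; at least four oocytes.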

β3α4β2α6β2 nAChR = β3α4β2α6β2 nAChR (Homo sapiens, UniProt P17787+P43681+Q15825); assay: Two-electrode voltage clamp in Xenopus oocytes, α6-containing concatemer; type: cell-based
Sequence of β3α4β2α6β2 nAChR (P43681 29-627 limits assumed): as above
Sequence of β3α4β2α6β2 nAChR (P17787 26-502): as the sequence (P17787 26-502) above
Sequence of β3α4β2α6β2 nAChR (Q15825 26-494): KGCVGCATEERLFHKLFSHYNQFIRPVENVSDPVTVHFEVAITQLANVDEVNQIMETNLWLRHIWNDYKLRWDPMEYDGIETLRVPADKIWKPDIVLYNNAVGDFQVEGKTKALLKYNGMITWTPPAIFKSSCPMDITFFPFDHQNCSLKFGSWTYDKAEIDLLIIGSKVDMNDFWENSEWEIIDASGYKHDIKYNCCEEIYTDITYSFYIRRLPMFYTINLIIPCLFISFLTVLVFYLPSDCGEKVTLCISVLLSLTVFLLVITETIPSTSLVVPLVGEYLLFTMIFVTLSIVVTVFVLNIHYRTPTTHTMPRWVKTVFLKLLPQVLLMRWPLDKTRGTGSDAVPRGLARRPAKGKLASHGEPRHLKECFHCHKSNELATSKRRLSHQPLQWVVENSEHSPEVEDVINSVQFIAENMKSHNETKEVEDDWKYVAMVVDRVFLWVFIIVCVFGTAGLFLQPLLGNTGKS
Sequence of β3α4β2α6β2 nAChR (P17787 26-502): as the sequence (P17787 26-502) above
Summary of the method: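 α6-containing receptor expressed in Xenopus oocytes as a five-subunit human β3α4β2α6β2 concatemer cRNA. Voltage clamp at −60 mV, 24°C, in Ringer's (pH 7.2, 1 μM atropine). Test compound applied 12 s at varying concentrations, 181 s washout. Peak current and net charge referenced to same-cell 30 μM ACh controls and rescaled to ACh maximum from other experiments; ≥4 oocytes.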

rats = conditions: ref Freitas et al., 2016; cited from earlier work
[8] = C57BL/6J mice, 0.5 mg/kg s.c., pretreatment 5, 15, 30, 60 min
[9] = α6 WT and KO mice, 0.5 mg/kg s.c., 15 min pretreatment
[10] = β2 WT mice, 0.5 mg/kg s.c., 15 min pretreatment
[11] = α4(2)β2(3), normalized to the maximum ACh responses
[12] = α4(3)β2(2), normalized to the maximum ACh responses
[13] = β3α4β2α6β2, normalized to the maximum ACh responses

SMILES: Ic1cncc(OC[C@@H]2CCN2)c1 [5IA, 5-Iodo-A-85380]
- Antinociceptive response, tail-flick test (ICR mice; 0.001 mg/kg s.c., 5 min after injection): 2 ± 2 % MPE
- Antinociceptive response, tail-flick test (ICR mice; 0.001 mg/kg s.c., 10 min after injection): 3 ± 1 % MPE
- Antinociceptive response, tail-flick test (ICR mice; 0.001 mg/kg s.c., 15 min after injection): 3 ± 2 % MPE
- Antinociceptive response, tail-flick test (ICR mice; 0.001 mg/kg s.c., 30 min after injection): 0 ± 0 % MPE
- Antinociceptive response, tail-flick test (ICR mice; 0.001 mg/kg s.c., 60 min after injection): 1 ± 1 % MPE
- Antinociceptive response, tail-flick test (ICR mice; 0.001 mg/kg s.c., 120 min after injection): 4 ± 2 % MPE
- Antinociceptive response, tail-flick test (ICR mice; 0.01 mg/kg s.c., 5 min after injection): 1 ± 1 % MPE
- Antinociceptive response, tail-flick test (ICR mice; 0.01 mg/kg s.c., 10 min after injection): 2 ± 1 % MPE
- Antinociceptive response, tail-flick test (ICR mice; 0.01 mg/kg s.c., 15 min after injection): 2 ± 1 % MPE
- Antinociceptive response, tail-flick test (ICR mice; 0.01 mg/kg s.c., 30 min after injection): 2 ± 2 % MPE
- Antinociceptive response, tail-flick test (ICR mice; 0.01 mg/kg s.c., 60 min after injection): 1 ± 1 % MPE
- Antinociceptive response, tail-flick test (ICR mice; 0.01 mg/kg s.c., 120 min after injection): 1 ± 1 % MPE
- Antinociceptive response, tail-flick test (ICR mice; 0.1 mg/kg s.c., 5 min after injection): 0 ± 0 % MPE
- Antinociceptive response, tail-flick test (ICR mice; 0.1 mg/kg s.c., 10 min after injection): 3 ± 1 % MPE
- Antinociceptive response, tail-flick test (ICR mice; 0.1 mg/kg s.c., 15 min after injection): 3 ± 1 % MPE
- Antinociceptive response, tail-flick test (ICR mice; 0.1 mg/kg s.c., 30 min after injection): 6 ± 4 % MPE
- Antinociceptive response, tail-flick test (ICR mice; 0.1 mg/kg s.c., 60 min after injection): 3 ± 2 % MPE
- Antinociceptive response, tail-flick test (ICR mice; 0.1 mg/kg s.c., 120 min after injection): 5 ± 2 % MPE
- Antinociceptive response, tail-flick test (ICR mice; 0.5 mg/kg s.c., 5 min after injection): 10 ± 4 % MPE
- Antinociceptive response, tail-flick test (ICR mice; 0.5 mg/kg s.c., 10 min after injection): 4 ± 3 % MPE
- Antinociceptive response, tail-flick test (ICR mice; 0.5 mg/kg s.c., 15 min after injection): 11 ± 4 % MPE
- Antinociceptive response, tail-flick test (ICR mice; 0.5 mg/kg s.c., 30 min after injection): 7 ± 4 % MPE
- Antinociceptive response, tail-flick test (ICR mice; 0.5 mg/kg s.c., 60 min after injection): 6 ± 3 % MPE
- Antinociceptive response, tail-flick test (ICR mice; 0.5 mg/kg s.c., 120 min after injection): 7 ± 3 % MPE
- Effect on acute thermal antinociception, tail-flick test (in words) (ICR mice; 0.001-0.5 mg/kg s.c., 5-120 min, Dunnett's post hoc): no significant effects of dose at any of the observed time points
- Effect on acute thermal antinociception, tail-flick test (in words) (C57BL/6J mice [1]): no significant effect of 5IA on acute thermal antinociception in the hot plate or tail-flick test
- Effect on acute thermal antinociception, hot plate test (in words) (C57BL/6J mice [2]): no significant effect of 5IA on acute thermal antinociception in the hot plate or tail-flick test
- Paw licking, formalin test phase I, time course (in words) [3, 8]: significant effects of 5IA treatment at 5, 15, 30, and 60 min in phase I
- Paw licking, formalin test phase II, time course (in words) [3, 8]: significant differences observed at only 5 and 15 minutes
- Paw licking, formalin test, dose-response (in words) ([3]; C57BL/6J mice, 0.01, 0.1, 0.5 mg/kg s.c., 15 min pretreatment, vs vehicle): significant attenuation of paw licking responses at 0.1 and 0.5 mg/kg
- Paw licking, formalin test phase I (in words) [3, 9]: completely blocked the paw licking behavior in both α6 WT and KO mice in phase I
- Paw licking, formalin test phase II (in words) [3, 9]: only partially inhibited it in phase II
- Paw licking, formalin test phase I (in words) [3, 10]: significantly attenuated paw licking time in phase I
- Paw licking, formalin test phase II (in words) [3, 10]: partially decreased paw licking time in phase II
- Body temperature, time course (in words) ([4]; C57BL/6J mice, vs vehicle): significant reductions in body temperature in comparison to their vehicle controls at 15-, 30- and 60-min
- Hypothermic effect in β2 KO vs WT mice (in words) ([4]; β2 WT and KO mice): significantly abolished in β2 KO mice
- Conditioned place preference, dose-response (in words) ([5]; C57BL/6J mice, 0.01, 0.05, 0.1, 0.5 or 1 mg/kg s.c.): significant 5IA induced-CPP at 0.05 and 0.1 mg/kg, but not at 0.01, 0.5, and 1 mg/kg
- Conditioned place preference, α6 WT vs KO (in words) ([5]; α6 WT and KO mice, 0.05 mg/kg s.c.): no significant difference in 5IA-induced CPP between α6 WT and KO mice
- Conditioned place preference (in words) ([5]; β2 KO mice, 0.05 mg/kg s.c.): significantly abolished in β2 KO mice
- Conditioned place preference (in words) ([5]; β2 WT mice, 0.05 mg/kg s.c.): significant CPP in comparison to their vehicle counterparts
- Effect on current duration (in words) ([6]; HS α4β2 receptors): prolonged the currents
- Efficacy (in words) ([6]; high sensitivity α4(2)β2(3)): full agonist
- EC50 ([6]; read-out: Net Charge EC50, α4(2)β2(3)): 62 ± 11 nM
- EC50 ([6]; read-out: Peak Currents EC50, α4(2)β2(3)): 42 ± 2 nM
- Net Charge Imax [6, 11]: 3.0 ± 0.18
- Peak Currents Imax [6, 11]: 1.3 ± 0.02
- Efficacy (in words) ([7]; low sensitivity α4(3)β2(2)): very low efficacy
- EC50 ([7]; read-out: Net Charge EC50, α4(3)β2(2)): 25 ± 14 nM
- EC50 ([7]; read-out: Peak Currents EC50, α4(3)β2(2)): 37 ± 6.3 nM
- Net Charge Imax [7, 12]: 0.22 ± 0.04
- Peak Currents Imax [7, 12]: 0.22 ± 0.1
- EC50 (β3α4β2α6β2 nAChR; read-out: Net Charge EC50, β3α4β2α6β2): 19 ± 0.4 nM
- EC50 (β3α4β2α6β2 nAChR; read-out: Peak Currents EC50, β3α4β2α6β2): 11 ± 0.01 nM
- Efficacy (in words) (β3α4β2α6β2 nAChR; α6-containing subtypes): intermediate efficacy
- Net Charge Imax (β3α4β2α6β2 nAChR; [13]): 0.76 ± 0.01
- Peak Currents Imax (β3α4β2α6β2 nAChR; [13]): 0.78 ± 0.1
- Intracranial self-stimulation (ICSS) (in words) (rats): dose-dependently produced facilitated intracranial self-stimulation (ICSS)
